How the values were obtained:
Assay type in all cases: ADME
[1] = target: T1, Solute carrier family 15 member 1 (Rattus norvegicus, UniProt P51574); assay: Drug uptake in Pichia pastoris GS115 expressing rat recombinant PEPT1 at 5 uM after 30s by dual-channel liquid scintillation counting analysis in presence of acyclovir relative to control; settings: in vivo, 0.5 min
T1 sequence (P51574 whole entry): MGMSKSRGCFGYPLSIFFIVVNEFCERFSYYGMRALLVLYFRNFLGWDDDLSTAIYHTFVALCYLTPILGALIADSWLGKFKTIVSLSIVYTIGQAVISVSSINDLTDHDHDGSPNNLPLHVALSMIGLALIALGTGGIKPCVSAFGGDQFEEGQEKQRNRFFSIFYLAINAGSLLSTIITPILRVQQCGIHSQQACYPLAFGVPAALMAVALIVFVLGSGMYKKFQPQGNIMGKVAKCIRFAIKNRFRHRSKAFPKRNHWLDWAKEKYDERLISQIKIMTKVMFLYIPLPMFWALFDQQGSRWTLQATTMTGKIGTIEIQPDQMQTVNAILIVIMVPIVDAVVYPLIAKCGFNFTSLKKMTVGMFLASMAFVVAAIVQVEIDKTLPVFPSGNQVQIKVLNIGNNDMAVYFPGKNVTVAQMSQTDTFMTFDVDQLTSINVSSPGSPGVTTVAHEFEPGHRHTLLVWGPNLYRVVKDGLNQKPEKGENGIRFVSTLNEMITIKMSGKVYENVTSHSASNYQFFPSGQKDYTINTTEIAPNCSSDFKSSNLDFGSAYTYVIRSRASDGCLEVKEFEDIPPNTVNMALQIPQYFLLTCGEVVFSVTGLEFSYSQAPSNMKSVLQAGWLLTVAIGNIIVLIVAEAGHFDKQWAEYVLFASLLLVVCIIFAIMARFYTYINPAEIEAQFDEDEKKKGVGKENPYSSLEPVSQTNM
Summary of the method: (§1)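 [3H]GlySar 5.0 µM final, 30-s uptake at 24°C in 100 mM potassium phosphate pH 6.5, with or without a potential inhibitor at 10 mM. Cells are methanol-induced transformants. Values are vector-subtracted and expressed as percent of buffer control. Mean ± SE (n=3). ANOVA with Dunnett's test.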

[2] = target: T2, Solute carrier family 15 member 1 (Homo sapiens, UniProt P46059); assay: Drug uptake in Pichia pastoris GS115 expressing human recombinant PEPT1 at 5 uM after 30s by dual-channel liquid scintillation counting analysis in presence of cefazolin relative to control; settings: 0.5 min; summary of the method: as §1
T2 sequence (P46059 whole entry): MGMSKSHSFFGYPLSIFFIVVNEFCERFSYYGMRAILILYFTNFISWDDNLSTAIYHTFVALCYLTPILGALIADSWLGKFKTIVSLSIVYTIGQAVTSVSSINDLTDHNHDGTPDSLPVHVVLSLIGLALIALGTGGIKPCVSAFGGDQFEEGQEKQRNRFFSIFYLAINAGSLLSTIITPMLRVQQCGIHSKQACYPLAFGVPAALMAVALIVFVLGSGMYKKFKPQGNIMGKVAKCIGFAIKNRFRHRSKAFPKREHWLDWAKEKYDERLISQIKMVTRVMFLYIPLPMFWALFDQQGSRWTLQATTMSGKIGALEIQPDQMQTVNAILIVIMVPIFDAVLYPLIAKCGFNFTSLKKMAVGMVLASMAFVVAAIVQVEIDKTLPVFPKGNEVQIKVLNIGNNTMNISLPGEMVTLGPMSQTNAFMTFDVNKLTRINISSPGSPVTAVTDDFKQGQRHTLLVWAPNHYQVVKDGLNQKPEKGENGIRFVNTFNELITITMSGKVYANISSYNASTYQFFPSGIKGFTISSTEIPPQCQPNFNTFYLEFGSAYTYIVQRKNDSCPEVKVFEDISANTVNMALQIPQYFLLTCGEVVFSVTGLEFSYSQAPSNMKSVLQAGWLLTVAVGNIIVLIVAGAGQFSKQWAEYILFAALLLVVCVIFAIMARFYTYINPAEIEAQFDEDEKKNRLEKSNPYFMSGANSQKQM

[3] = target: T3, Solute carrier family 15 member 1 (Mus musculus, UniProt Q9JIP7); assay: Drug uptake in Pichia pastoris GS115 expressing mouse recombinant PEPT1 at 5 uM after 30s by dual-channel liquid scintillation counting analysis in presence of cephapirin relative to control; settings: 0.5 min; summary of the method: as §1
T3 sequence (Q9JIP7 whole entry): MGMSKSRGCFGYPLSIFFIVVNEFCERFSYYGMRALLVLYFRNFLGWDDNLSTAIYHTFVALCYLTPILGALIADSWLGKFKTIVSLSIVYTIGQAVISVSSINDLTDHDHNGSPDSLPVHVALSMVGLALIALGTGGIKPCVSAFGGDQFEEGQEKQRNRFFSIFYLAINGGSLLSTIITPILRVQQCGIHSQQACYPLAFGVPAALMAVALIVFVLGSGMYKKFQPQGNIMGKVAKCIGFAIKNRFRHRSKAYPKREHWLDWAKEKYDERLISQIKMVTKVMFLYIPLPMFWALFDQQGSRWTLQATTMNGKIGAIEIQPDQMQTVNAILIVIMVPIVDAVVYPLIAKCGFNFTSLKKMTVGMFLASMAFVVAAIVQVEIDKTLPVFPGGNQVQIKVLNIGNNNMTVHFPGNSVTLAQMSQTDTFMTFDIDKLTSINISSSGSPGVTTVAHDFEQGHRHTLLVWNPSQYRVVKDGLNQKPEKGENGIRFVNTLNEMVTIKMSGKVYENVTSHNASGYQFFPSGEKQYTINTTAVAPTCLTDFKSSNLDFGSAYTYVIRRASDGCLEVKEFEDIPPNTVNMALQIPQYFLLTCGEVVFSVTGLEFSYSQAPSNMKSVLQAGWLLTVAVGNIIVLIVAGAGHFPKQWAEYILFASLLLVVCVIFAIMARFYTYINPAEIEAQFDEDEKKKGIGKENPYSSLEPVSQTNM

[4] = target: T2, Solute carrier family 15 member 1; assay: Drug uptake in Pichia pastoris GS115 expressing human recombinant PEPT1 at 5 uM after 30s by dual-channel liquid scintillation counting analysis in presence of SITS relative to control; settings: 0.5 min; summary of the method: as §1
[5] = target: T3, Solute carrier family 15 member 1; assay: Activity at mouse recombinant PEPT1 expressed in Pichia pastoris GS115 assessed as non-saturable rate constant after 30s by dual-channel liquid scintillation counting analysis
Summary of the method: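 [3H]GlySar concentration series 0.005-10 mM, 30-s uptake at 24°C in 100 mM potassium phosphate pH 6.5. Cells come from His+Mut+ GS115 transformants induced 20-24 h in methanol medium. Uptake is normalised to OD600. Data are fitted to Michaelis-Menten plus a first-order nonsaturable term (Kd), weighting unity. Parameters are mean ± SE (n=9).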

[6] = target: T3, Solute carrier family 15 member 1; assay: Drug uptake in Pichia pastoris GS115 expressing mouse recombinant PEPT1 at 5 uM after 30s by dual-channel liquid scintillation counting analysis in presence of glycine relative to control; settings: in vivo, 0.5 min; summary of the method: as §1
[7] = target: T2, Solute carrier family 15 member 1; assay: Drug uptake in Pichia pastoris GS115 expressing human recombinant PEPT1 at 5 uM after 30s by dual-channel liquid scintillation counting analysis in presence of cefadroxil relative to control; settings: 0.5 min; summary of the method: as §1

Drug uptake [1]: 109%
Drug uptake [2]: 81.1%
Drug uptake [3]: 83.7%
Drug uptake [4]: 127%
Kd [5]: 2.21 uL/OD/min
Drug uptake [6]: 104%
Drug uptake [7]: 6.4%
SMILES: [3H]C(C(=O)O)N(C)C(=O)CN (configuration not stated)
